Reference: ChEMBL document CHEMBL3997796 (J Med Chem, 2017)
Calls of active or inactive are those of the source. No cut-off for these calls is given here.

Columns and labels:
Autotaxin [1] = molecular target: T1, Autotaxin (Homo sapiens, UniProt Q13822); test: Inhibition of recombinant human C-terminal FLAg-tagged ATX nucleotide pyrophosphate phosphatase activity expressed in baculovirus infected sf9 cells using pNP-TMP as substrate measured every 2 mins for 1 hr by fluorescence assay
[2] = molecular target: T2, Glycerophosphocholine cholinephosphodiesterase ENPP6 (Homo sapiens) (UniProt Q6UWR7); test: Inhibition of ENPP6 (unknown origin) using pNPPC as substrate measured every 2 mins for 1 hr by […]
T2 sequence (whole entry): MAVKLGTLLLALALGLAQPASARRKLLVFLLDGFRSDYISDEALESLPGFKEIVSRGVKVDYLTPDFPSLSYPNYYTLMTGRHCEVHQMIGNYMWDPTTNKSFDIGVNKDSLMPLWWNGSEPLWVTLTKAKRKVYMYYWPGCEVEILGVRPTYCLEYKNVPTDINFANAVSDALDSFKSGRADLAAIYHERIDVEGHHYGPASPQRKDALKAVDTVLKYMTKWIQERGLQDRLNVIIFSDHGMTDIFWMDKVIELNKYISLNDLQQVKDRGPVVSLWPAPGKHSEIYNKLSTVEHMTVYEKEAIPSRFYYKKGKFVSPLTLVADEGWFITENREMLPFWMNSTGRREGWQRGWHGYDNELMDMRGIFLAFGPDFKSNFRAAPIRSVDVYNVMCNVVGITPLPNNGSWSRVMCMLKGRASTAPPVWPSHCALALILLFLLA
How it was run: (§1)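 10 nM ENPP6 or ENPP7, 10 μM pNPPC, compound 0–10 μM, triplicate; ENPP6 buffer 100 mM Tris, 500 mM NaCl, 0.05% Triton pH 9.0; ENPP7 buffer 50 mM Tris, 150 mM NaCl, 10 mM taurocholate pH 8.5; 405 nm absorbance every 2 min for 1 h.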

[3] = molecular target: T3, Ectonucleotide pyrophosphatase/phosphodiesterase family member 7 (Homo sapiens) (UniProt Q6UWV6); test: Inhibition of ENPP7 (unknown origin) using pNPPC as substrate measured every 2 mins for 1 hr by […]; how it was run: as §1
T3 sequence (whole entry): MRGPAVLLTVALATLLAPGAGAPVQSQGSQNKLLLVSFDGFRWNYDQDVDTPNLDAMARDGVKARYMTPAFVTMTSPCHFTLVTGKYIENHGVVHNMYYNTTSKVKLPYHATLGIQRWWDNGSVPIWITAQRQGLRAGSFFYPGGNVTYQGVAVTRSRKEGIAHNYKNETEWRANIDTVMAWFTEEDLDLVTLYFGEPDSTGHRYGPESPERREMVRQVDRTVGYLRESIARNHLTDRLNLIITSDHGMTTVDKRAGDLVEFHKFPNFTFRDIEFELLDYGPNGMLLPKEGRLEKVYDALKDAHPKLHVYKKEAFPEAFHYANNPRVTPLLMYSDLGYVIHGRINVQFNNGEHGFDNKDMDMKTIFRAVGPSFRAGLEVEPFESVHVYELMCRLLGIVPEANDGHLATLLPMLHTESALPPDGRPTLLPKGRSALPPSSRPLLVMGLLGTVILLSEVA

Autotaxin [4] = molecular target: T1, Autotaxin; test: Inhibition of recombinant human C-terminal FLAg-tagged ATX lysophospholipase D activity expressed in baculovirus infected sf9 cells using FRET based FS-3 substrate measured every 2 mins for 1 hr by fluorescence assay
[5] = molecular target: Lysophosphatidic acid receptor 5 (Homo sapiens) (UniProt Q9H1C0); test: Antagonist activity at FLAG-tagged LPA5 receptor (unknown origin) expressed in rat B103 cells assessed as inhibition of LPA-induced intracellular calcium level up to 100 uM measured every 3.42 secs for 70 secs by Fura-2-AM dye based fluorescence assay; assay type: functional, cell-based
Sequence of Lysophosphatidic acid receptor 5 (Homo sapiens) (Q9H1C0 whole entry): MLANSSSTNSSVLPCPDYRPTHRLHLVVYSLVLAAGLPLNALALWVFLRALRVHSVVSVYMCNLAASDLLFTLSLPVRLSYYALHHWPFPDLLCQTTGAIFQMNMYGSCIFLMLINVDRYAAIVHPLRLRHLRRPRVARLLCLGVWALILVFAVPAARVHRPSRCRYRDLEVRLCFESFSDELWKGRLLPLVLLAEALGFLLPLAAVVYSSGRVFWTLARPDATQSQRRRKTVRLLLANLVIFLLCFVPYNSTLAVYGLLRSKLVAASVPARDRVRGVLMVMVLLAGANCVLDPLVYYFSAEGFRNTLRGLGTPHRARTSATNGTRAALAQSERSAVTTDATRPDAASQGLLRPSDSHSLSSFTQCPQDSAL

[6] = molecular target: Lysophosphatidic acid receptor 4 (Homo sapiens) (UniProt Q99677); test: Antagonist activity at LPA4 receptor (unknown origin) expressed in CHO cells assessed as inhibition of LPA-induced intracellular calcium level up to 100 uM measured every 3.42 secs for 70 secs by Fura-2-AM dye based fluorescence assay; assay type: functional, cell-based
Sequence of Lysophosphatidic acid receptor 4 (Homo sapiens) (Q99677 whole entry): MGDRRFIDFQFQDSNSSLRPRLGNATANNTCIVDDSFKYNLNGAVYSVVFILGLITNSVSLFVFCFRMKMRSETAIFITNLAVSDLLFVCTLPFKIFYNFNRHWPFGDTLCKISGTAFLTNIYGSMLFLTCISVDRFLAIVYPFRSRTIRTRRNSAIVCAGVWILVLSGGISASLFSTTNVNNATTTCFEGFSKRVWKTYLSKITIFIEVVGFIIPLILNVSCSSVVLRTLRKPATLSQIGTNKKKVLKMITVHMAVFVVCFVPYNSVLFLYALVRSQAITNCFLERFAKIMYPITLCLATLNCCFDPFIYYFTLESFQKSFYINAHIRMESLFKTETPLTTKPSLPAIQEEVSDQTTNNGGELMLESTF

[7] = molecular target: Lysophosphatidic acid receptor 2 (Homo sapiens) (UniProt Q9HBW0); test: Antagonist activity at LPA2 receptor (unknown origin) expressed in MEF cells assessed as inhibition of LPA-induced intracellular calcium level up to 100 uM measured every 3.42 secs for 70 secs by Fura-2-AM dye based fluorescence assay; assay type: functional, cell-based
Sequence of Lysophosphatidic acid receptor 2 (Homo sapiens) (Q9HBW0 whole entry): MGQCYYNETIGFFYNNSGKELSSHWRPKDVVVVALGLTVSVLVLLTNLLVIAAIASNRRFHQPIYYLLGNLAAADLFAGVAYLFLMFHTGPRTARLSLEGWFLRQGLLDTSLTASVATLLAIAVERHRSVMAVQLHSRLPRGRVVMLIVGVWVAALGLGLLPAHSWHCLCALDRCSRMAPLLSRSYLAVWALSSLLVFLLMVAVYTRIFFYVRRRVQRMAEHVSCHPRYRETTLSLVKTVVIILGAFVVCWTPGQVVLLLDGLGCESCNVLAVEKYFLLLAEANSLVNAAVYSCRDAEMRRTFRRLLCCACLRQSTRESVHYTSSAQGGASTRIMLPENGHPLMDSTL

[8] = molecular target: Lysophosphatidic acid receptor 1 (Homo sapiens, UniProt Q92633); test: Antagonist activity at LPA1 receptor (unknown origin) expressed in rat RH7777 cells assessed as inhibition of LPA-induced intracellular calcium level measured every 3.42 secs for 70 secs by Fura-2-AM dye based fluorescence assay; assay type: functional, cell-based
Sequence of Lysophosphatidic acid receptor 1 (Q92633 whole entry): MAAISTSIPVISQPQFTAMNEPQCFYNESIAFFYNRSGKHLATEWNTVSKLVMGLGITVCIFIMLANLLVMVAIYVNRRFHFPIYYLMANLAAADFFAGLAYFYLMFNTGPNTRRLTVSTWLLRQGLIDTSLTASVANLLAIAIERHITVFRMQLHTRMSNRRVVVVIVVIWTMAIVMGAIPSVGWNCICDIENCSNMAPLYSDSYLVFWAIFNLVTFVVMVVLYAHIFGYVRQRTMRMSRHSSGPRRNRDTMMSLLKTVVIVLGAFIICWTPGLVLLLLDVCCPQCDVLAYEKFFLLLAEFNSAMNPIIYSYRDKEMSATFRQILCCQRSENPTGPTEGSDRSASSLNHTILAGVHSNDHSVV

[9] = molecular target: T4, Lysophosphatidic acid receptor 3 (Homo sapiens) (UniProt Q9UBY5); test: Antagonist activity at LPA3 receptor (unknown origin) expressed in rat RH7777 cells assessed as inhibition of LPA-induced intracellular calcium level up to 100 uM measured every 3.42 secs for 70 secs by Fura-2-AM dye based fluorescence assay; assay type: functional, cell-based
T4 sequence (whole entry): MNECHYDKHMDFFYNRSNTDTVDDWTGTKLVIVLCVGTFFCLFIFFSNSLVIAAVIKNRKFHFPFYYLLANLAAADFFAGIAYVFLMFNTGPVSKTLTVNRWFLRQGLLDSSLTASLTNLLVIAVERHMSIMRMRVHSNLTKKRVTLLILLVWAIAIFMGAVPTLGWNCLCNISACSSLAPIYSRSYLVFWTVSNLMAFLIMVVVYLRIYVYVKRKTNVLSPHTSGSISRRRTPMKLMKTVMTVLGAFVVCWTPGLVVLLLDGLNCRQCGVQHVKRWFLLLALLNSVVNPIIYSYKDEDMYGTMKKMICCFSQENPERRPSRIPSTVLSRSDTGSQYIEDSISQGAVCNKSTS

Autotaxin [10] = molecular target: T1, Autotaxin; test: Inhibition of ATX (unknown origin) expressed in human A2058 cells assessed as inhibition of LPC-induced cell invasion at 10 uM after 20 hrs by calcein-AM dye based matrigel-mediated Boyden chamber assay
Autotaxin [11] = molecular target: T1, Autotaxin; test: Inhibition of ATX (unknown origin) expressed in human A2058 cells assessed as inhibition of LPC-induced cell invasion after 20 hrs by calcein-AM dye based matrigel-mediated Boyden chamber assay
Autotaxin [12] = molecular target: T1, Autotaxin; test: Competitive inhibition of recombinant human C-terminal FLAg-tagged ATX expressed in baculovirus infected sf9 cells using varying levels of FRET based FS-3 substrate at 0.5 to 2 times IC50 measured every 2 mins for 1 hr by Michaelis-Menten plot analysis

In the case of `N#Cc1c(F)cc(NC(=O)c2cc(S(=O)(=O)N3CCOCC3)c(Cl)cc2Cl)cc1F`, the inhibition (Autotaxin [1]) is reported as “inactive”, the inhibition [2] is reported as “inactive” and the inhibition [3] is reported as “inactive”.
For `O=C(Nc1cc(F)c(F)c(F)c1Br)c1cc(S(=O)(=O)N2CCOCC2)c(Cl)cc1Cl`, the inhibition (Autotaxin [1]) was “inactive”, the inhibition [2] was “inactive” and the IC50 (Autotaxin [4]) was 18 nM. For the same compound, the inhibition [5] was “inactive”, the inhibition [3] was “inactive” and the inhibition [6] was “inactive”. The inhibition [7] was “inactive”, the IC50 [8] was “Not Active” and the inhibition [9] was “inactive”.
For `O=S(=O)(c1cc(C(=S)Nc2cc(Cl)c(F)c(Cl)c2)c(Cl)cc1Cl)N1CCOCC1`, the inhibition (Autotaxin [1]) was “inactive”, the inhibition [2] was “inactive” and the IC50 (Autotaxin [4]) was 98 nM. For the same compound, the inhibition [3] was “inactive”.
For `COc1cc(Cl)c(C(=O)Nc2cc(F)c(C(=O)O)c(F)c2)cc1S(=O)(=O)N1CCOCC1`, the inhibition (Autotaxin [1]) was “inactive”, the inhibition [2] was “inactive” and the IC50 (Autotaxin [4]) was greater than 1000 nM. The inhibition [3] was “inactive”.
For `CN1CCN(S(=O)(=O)c2cc(C(=O)Nc3cc(Cl)c(F)c(Cl)c3)c(Cl)cc2Cl)CC1`, the inhibition (Autotaxin [1]) was “inactive”, the inhibition [2] was “inactive” and the inhibition [3] was “inactive”.
For `CN1CCN(S(=O)(=O)c2cc(C(=S)Nc3cc(Cl)c(F)c(Cl)c3)c(Cl)cc2Cl)CC1`, the inhibition (Autotaxin [1]) was “inactive”, the inhibition [2] was “inactive” and the inhibition [3] was “inactive”.
In the case of `O=S(=O)(c1cc(CNc2ccc(F)c(F)c2)c(Cl)cc1Cl)N1CCOCC1`, the inhibition (Autotaxin [1]) is reported as “inactive”, the inhibition [2] is reported as “inactive” and the IC50 (Autotaxin [4]) is reported as greater than 1000 nM. For the same compound, the inhibition [3] was “inactive”.
`O=C(Nc1cc(F)c(F)c(F)c1)c1cc(NN2CCOCC2)c(Cl)cc1Cl` was tested, and the inhibition (Autotaxin [1]) was “inactive”, the inhibition [2] was “inactive” and the IC50 (Autotaxin [4]) was greater than 1000 nM. For the same compound, the inhibition [3] was “inactive”.
For `O=S(=O)(c1cc(-c2nc3cccc(F)c3o2)c(Cl)cc1Cl)N1CCOCC1`, the inhibition (Autotaxin [1]) was “inactive”, the inhibition [2] was “inactive” and the IC50 (Autotaxin [4]) was greater than 1000 nM. For the same compound, the inhibition [3] was “inactive”.
With `COC(=O)c1c(F)cc(NC(=O)c2cc(S(=O)(=O)N3CCOCC3)c(Cl)cc2Cl)cc1F` the inhibition (Autotaxin [1]) was “inactive”, the inhibition [2] was “inactive” and the inhibition [3] was “inactive”.
For `O=S(=O)(c1cc(CNc2cc(F)c(F)c(F)c2)c(Cl)cc1Cl)N1CCOCC1`, the inhibition (Autotaxin [1]) was “inactive”, the inhibition [2] was “inactive” and the inhibition [3] was “inactive”.
`COc1cc(NC(=O)c2cc(S(=O)(=O)N3CCOCC3)c(Cl)cc2Cl)cc(OC)c1OC` was tested, and the inhibition (Autotaxin [1]) was “inactive”, the inhibition [2] was “inactive” and the IC50 (Autotaxin [4]) was greater than 1000 nM. The inhibition [3] was “inactive”.
With `CN1CCN(S(=O)(=O)c2cc(C(=O)Nc3cc(F)c(F)c(F)c3)c(Cl)cc2Cl)CC1` the inhibition (Autotaxin [1]) was “inactive”, the inhibition [2] was “inactive” and the inhibition [3] was “inactive”.
With `CN(C(=O)c1cc(S(=O)(=O)N2CCOCC2)c(Cl)cc1Cl)c1cccc(F)c1` the inhibition (Autotaxin [1]) was “inactive”, the inhibition [2] was “inactive” and the IC50 (Autotaxin [4]) was greater than 1000 nM. The inhibition [3] was “inactive”.
For `O=S(=O)(Nc1cc(F)c(F)c(F)c1)c1cc(S(=O)(=O)N2CCOCC2)c(Cl)cc1Cl`, the inhibition (Autotaxin [1]) was “inactive”, the inhibition [2] was “inactive” and the IC50 (Autotaxin [4]) was greater than 1000 nM. For the same compound, the inhibition [3] was “inactive”.
For `CS(=O)(=O)N(C(=O)c1cc(NN2CCOCC2)c(Cl)cc1Cl)c1cc(F)c(F)c(F)c1`, the inhibition (Autotaxin [1]) was “inactive”, the inhibition [2] was “inactive” and the IC50 (Autotaxin [4]) was greater than 1000 nM. For the same compound, the inhibition [3] was “inactive”.
`O=S(=O)(c1cc(N(S(=O)(=O)c2cccc(F)c2)S(=O)(=O)c2cccc(F)c2)c(Cl)cc1Cl)N1CCOCC1` was tested, and the inhibition (Autotaxin [1]) was “inactive”, the inhibition [2] was “inactive” and the IC50 (Autotaxin [4]) was greater than 1000 nM. The inhibition [3] was “inactive”.
In the case of `O=C(Nc1ccc(F)c(F)c1)c1cc(S(=O)(=O)N2CCOCC2)c(Cl)cc1Cl`, the inhibition (Autotaxin [1]) is reported as “inactive”, the inhibition [2] is reported as “inactive” and the inhibition [3] is reported as “inactive”. For the same compound, the inhibition (Autotaxin [10]) was “Active”, the inhibition (Autotaxin [11]) was “Dose-dependent effect” and the inhibition (Autotaxin [12]) was “Active”.
For `O=S(=O)(Nc1cccc(F)c1)c1cc(S(=O)(=O)N2CCOCC2)c(Cl)cc1Cl`, the inhibition (Autotaxin [1]) was “inactive”, the inhibition [2] was “inactive” and the IC50 (Autotaxin [4]) was greater than 1000 nM. For the same compound, the inhibition [3] was “inactive”.
For `O=S(=O)(c1cc(-c2nc3cc(F)c(F)cc3[nH]2)c(Cl)cc1Cl)N1CCOCC1`, the inhibition (Autotaxin [1]) was “inactive”, the inhibition [2] was “inactive” and the IC50 (Autotaxin [4]) was greater than 1000 nM. The inhibition [3] was “inactive”.
For `O=S(=O)(Nc1cc(S(=O)(=O)N2CCOCC2)c(Cl)cc1Cl)c1cccc(F)c1`, the inhibition (Autotaxin [1]) was “inactive”, the inhibition [2] was “inactive” and the IC50 (Autotaxin [4]) was greater than 1000 nM. The inhibition [3] was “inactive”.
`O=S(=O)(c1cc(C(=S)Nc2ccc(F)c(F)c2)c(Cl)cc1Cl)N1CCOCC1` was tested, and the inhibition (Autotaxin [1]) was “inactive”, the inhibition [2] was “inactive” and the IC50 (Autotaxin [4]) was 70 nM. The inhibition [3] was “inactive”.
`O=C(Nc1cc(Cl)c(Cl)c(Cl)c1)c1cc(S(=O)(=O)N2CCOCC2)c(Cl)cc1Cl` was tested, and the inhibition (Autotaxin [1]) was “inactive”, the inhibition [2] was “inactive” and the IC50 (Autotaxin [4]) was greater than 1000 nM. For the same compound, the inhibition [3] was “inactive”.
With `O=S(=O)(c1cc(C(=S)Nc2cccc(F)c2)c(Cl)cc1Cl)N1CCOCC1` the inhibition (Autotaxin [1]) was “inactive”, the inhibition [2] was “inactive” and the inhibition [3] was “inactive”.
`O=C(Nc1c(F)c(F)c(F)c(F)c1F)c1cc(S(=O)(=O)N2CCOCC2)c(Cl)cc1Cl` was tested, and the inhibition (Autotaxin [1]) was “inactive”, the inhibition [2] was “inactive” and the inhibition [3] was “inactive”.
